What was measured:
[1] = target: T1, Steryl-sulfatase (Homo sapiens) (UniProt P08842); assay: In vitro inhibition of Estrone Sulfatase in intact MCF-7 breast cancer cells at a concentration of 10 uM.; type: cell-based; conditions: MCF7
T1 sequence (whole entry): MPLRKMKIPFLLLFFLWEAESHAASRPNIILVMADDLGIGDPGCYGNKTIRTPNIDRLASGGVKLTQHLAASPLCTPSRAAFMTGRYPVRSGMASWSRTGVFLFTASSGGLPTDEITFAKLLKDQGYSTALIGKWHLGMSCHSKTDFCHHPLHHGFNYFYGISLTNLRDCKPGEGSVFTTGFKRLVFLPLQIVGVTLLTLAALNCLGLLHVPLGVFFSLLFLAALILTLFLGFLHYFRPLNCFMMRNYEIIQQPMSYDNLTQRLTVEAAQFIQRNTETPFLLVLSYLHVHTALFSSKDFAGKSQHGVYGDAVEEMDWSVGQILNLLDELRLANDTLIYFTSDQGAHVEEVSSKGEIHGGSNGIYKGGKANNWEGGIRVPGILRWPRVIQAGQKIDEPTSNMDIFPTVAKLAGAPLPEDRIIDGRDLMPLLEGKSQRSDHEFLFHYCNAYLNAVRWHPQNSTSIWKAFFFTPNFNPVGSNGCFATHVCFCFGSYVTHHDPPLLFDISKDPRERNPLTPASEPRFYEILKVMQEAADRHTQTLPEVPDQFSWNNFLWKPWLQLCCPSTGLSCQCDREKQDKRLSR

[2] = target: T1, Steryl-sulfatase (Homo sapiens); assay: In vitro inhibition of Estrone Sulfatase in placental microsomes at a concentration of 10 uM.; conditions: Placenta
[3] = target: T1, Steryl-sulfatase (Homo sapiens); assay: In vitro inhibition of Estrone Sulfatase in placental microsomes at a concentration of 100 uM.; conditions: Placenta
Summary of the method: (§1)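 Placental microsomes (100 000 g pellet; 125 µg protein/mL) incubated 30 min with [³H]estrone sulfate (4 × 10⁵ dpm) brought to 20 µM with unlabelled substrate, with or without inhibitor. Product extracted into toluene, with [4-¹⁴C]estrone to correct for procedural losses. % inhibition given as mean ± s.d. of triplicates.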

[4] = target: T1, Steryl-sulfatase (Homo sapiens); assay: In vitro inhibition of Estrone Sulfatase in placental microsomes at a concentration of 50 uM.; conditions: Placenta; summary of the method: as §1
[5] = target: T1, Steryl-sulfatase (Homo sapiens); assay: In vitro inhibition of Estrone Sulfatase in intact MCF-7 breast cancer cells at a concentration of 0.1 uM.; type: cell-based; conditions: MCF7
[6] = target: T1, Steryl-sulfatase (Homo sapiens); assay: In vitro inhibition of Estrone Sulfatase in intact MCF-7 breast cancer cells at a concentration of 1.0 uM.; type: cell-based; conditions: MCF7

| SMILES | inhibition [1] [%] | inhibition [2] [%] | inhibition [3] [%] | inhibition [4] [%] | inhibition [5] [%] | inhibition [6] [%] |
| --- | --- | --- | --- | --- | --- | --- |
| CC1CC(=O)Oc2cc(OS(N)(=O)=O)ccc21 (centres undefined) | 32.3 | 53.4 | 82.1 | 70.6 | < 10 | < 10 |
| Cc1cc(=O)oc2cc(O)c(OS(N)(=O)=O)cc12 | < 10 | < 10 | < 10 | < 10 | < 10 | < 10 |
| NS(=O)(=O)Oc1ccc2c(c1)OCC=C2 | 99.3 | 19.9 | 47.2 | 36.9 | 11.4 | 68.2 |
| Cc1c(C)c2ccc(OS(N)(=O)=O)c(C)c2oc1=O | 75.1 | 17.4 | 12.5 | 11.5 | 9.3 | 46.4 |
| NS(=O)(=O)Oc1ccc2c(c1)CCCC2=O | 78.1 | 16.1 | 56.1 | 54.3 | < 10 | 11.7 |
| NS(=O)(=O)Oc1ccc2c(c1)CCC2=O | 71.3 | 19.6 | 50.3 | 37.7 | 13.5 | 22.6 |
| Cc1cc(=O)oc2cc(OS(N)(=O)=O)c(OS(N)(=O)=O)cc12 | 31.2 | < 10 | < 10 | < 10 | < 10 | < 10 |
| Cc1cc(=O)oc2cc(OS(N)(=O)=O)ccc12 | – | – | 99 | 97.8 | 42.9 | 85.6 |
| NS(=O)(=O)Oc1ccc2c(c1)OC(=O)CC2 | 28.5 | < 10 | 34.4 | 15 | 12 | 30.2 |
| NS(=O)(=O)Oc1ccc2c(c1)C(=O)CC2 | 99 | < 10 | < 10 | < 10 | 33 | 91 |
| Cc1c(C)c2ccc(OS(N)(=O)=O)cc2oc1=O | – | 96.9 | 99.2 | 98.8 | – | – |
| NS(=O)(=O)Oc1ccc2c(c1)CCCC2 | 78.8 | < 10 | 12.5 | < 10 | 51.7 | 56.7 |

Other lines, results leading:

| inhibition [1] [%] | inhibition [2] [%] | inhibition [3] [%] | inhibition [4] [%] | inhibition [5] [%] | inhibition [6] [%] | SMILES |
| --- | --- | --- | --- | --- | --- | --- |
| 90.4 | 78.2 | 94.4 | 91.9 | 23.9 | 66 | NS(=O)(=O)Oc1ccc2ccc(=O)oc2c1 |
| 93.5 | 12.3 | 27 | 16.5 | 10.4 | 47.8 | NS(=O)(=O)Oc1ccc2c(c1)C(=O)CCC2 |
| 39.1 | < 10 | < 10 | < 10 | < 10 | 17.4 | Cc1cc(=O)oc2ccc(OS(N)(=O)=O)cc12 |
| 72.1 | < 10 | 69.9 | 42.9 | 33.8 | 34.1 | COc1cc2ccc(=O)oc2cc1OS(N)(=O)=O |
| 71.5 | 79.4 | 96.3 | 94.3 | 9.9 | 28.3 | NS(=O)(=O)Oc1ccc2c(C(F)(F)F)cc(=O)oc2c1 |
| 74.1 | < 10 | < 10 | < 10 | < 10 | 15.5 | NS(=O)(=O)Oc1cccc2c1CCC2=O |
| 76.2 | < 10 | 34.5 | 33.2 | 49 | 60.6 | NS(=O)(=O)Oc1ccc2c(c1)CCC=C2 |
